Assays:
Plasmodium falciparum [1] = experiment: In vitro inhibition of chloroquine-resistant Plasmodium falciparum K1; assay type: functional, organism-based
How it was run: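 P. falciparum K1 (uncloned, Thailand) kept in human erythrocytes in RPMI 1640 with 25 mM HEPES, 32 mM NaHCO3, 10% human serum, under 3% O2/4% CO2/93% N2. Stocks in ethanol, final <1% ethanol. 48 h test at 1% initial parasitemia, 5% hematocrit, 37 °C; [3H]-hypoxanthine added at 24 h, incorporation counted at 48 h. IC50 by probit interpolation of log dose–response; triplicate.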

Plasmodium falciparum [2] = experiment: In vitro inhibition of chloroquine-sensitive Plasmodium falciparum HB3; assay type: functional, organism-based
How it was run: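 HB3 parasites kept in human erythrocytes (2–5%) in RPMI 1640 with 25 mM HEPES, 32 mM NaHCO3, 10% human serum, gassed 3% O2/4% CO2/93% N2. 48 h assay: initial parasitemia 1%, 5% hematocrit, ethanol-dissolved drug (final <1% ethanol); [3H]-hypoxanthine (0.5 μCi) added at 24 h, counted after further 24 h. Triplicate; IC50 by probit interpolation of log dose–response.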

[3] = Cellular accumulation ratio (CAR) for chloroquine sensitive HB3 strain of Plasmodium falciparum; assay type: functional
How it was run: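 IC50 for HB3 measured at a range of inoculum sizes in the [3H]-hypoxanthine 48 h assay. It is extrapolated to zero inoculum to give the absolute IC50. CAR is calculated as (measured IC50 − absolute IC50)/(absolute IC50 × fractional volume of parasitized RBC).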

SMILES | IC50 (Plasmodium falciparum [2]) [nM] | IC50 (Plasmodium falciparum [1]; Plasmodium falciparum) [nM] | CAR [3] | IC50 (Plasmodium falciparum [1]) [nM]
CCN(CC)Cc1cc(Nc2ccnc3cc(Cl)ccc23)cc(-c2ccc(Cl)cc2)c1F | 104 | 101 | – | –
CC(C)(C)NCc1cc(Nc2ccnc3cc(Cl)ccc23)cc(-c2ccc(Cl)cc2)c1 | 56.6 | 74.2 | 1200 | –
CCN(CC)CCCC(C)Nc1ccnc2cc(Cl)ccc12 (configuration not stated) | – | – | 1860 | –
CC(C)(C)NCc1cc(Nc2ccnc3cc(Cl)ccc23)cc(-c2ccc(Cl)cc2)c1F [FLOUROTEBUQUINE] | 61.6 | – | 1080 | –
CC(C)(C)NCc1cc(Nc2ccnc3cc(Cl)ccc23)cc(-c2ccc(Cl)cc2)c1O [TEBUQUINE] | – | – | 70200 | 42.1
CCN(CC)Cc1cc(Nc2ccnc3cc(Cl)ccc23)ccc1O | 3.7 | 27.2 | 12600 | –

The next lines start with results.

IC50 (Plasmodium falciparum [2]) [nM] | SMILES | IC50 (Plasmodium falciparum [1]; Plasmodium falciparum) [nM] | CAR [3] | IC50 (Plasmodium falciparum [1]) [nM]
17 | CCNCCCC(C)Nc1ccnc2cc(Cl)ccc12 (configuration not stated) [DESETHYLCHLOROQUINE] | – | 682 | –
47.3 | CCN(CC)Cc1c(O)cc(F)c(Nc2ccnc3cc(Cl)ccc23)c1F | – | 922 | –
4.5 | CCNCc1cc(Nc2ccnc3cc(Cl)ccc23)ccc1O [DESETHYL AMODIAQUINE] | – | 6410 | –
3.7 | CC(C)(C)NCc1cc(Nc2ccnc3cc(Cl)ccc23)ccc1O [N-TERT-BUTYL-AMODIAQUINE] | – | 21100 | –
16.2 | CCN(CC)Cc1cccc(Nc2ccnc3cc(Cl)ccc23)c1 | – | 3090 | –
55.2 | CCN(CC)Cc1cc(Nc2ccnc3cc(Cl)ccc23)cc(F)c1O | – | 1510 | –
31.9 | CCN(CC)Cc1cc(Nc2ccnc3cc(Cl)ccc23)ccc1F | – | 1710 | –
